Results as given in ChEMBL document CHEMBL2331108, “Synthesis and biological evaluation of a new series of hexahydro-2H-pyrano[3,2-c]quinolines as novel selective σ1 receptor ligands” (J Med Chem, 2013).

Experiments:
[1] = Displacement of [3H]-Di-o-tolyguanidine from guinea pig sigma2 receptor after 120 mins by liquid scintillation counting analysis; set-up: species or system Cavia porcellus
Cytochrome P450 1A2 = molecular target: T1, Cytochrome P450 1A2 (Homo sapiens, UniProt P05177); assay: Inhibition of human recombinant CYP1A2; assay type: ADME
T1 sequence (P05177 whole entry): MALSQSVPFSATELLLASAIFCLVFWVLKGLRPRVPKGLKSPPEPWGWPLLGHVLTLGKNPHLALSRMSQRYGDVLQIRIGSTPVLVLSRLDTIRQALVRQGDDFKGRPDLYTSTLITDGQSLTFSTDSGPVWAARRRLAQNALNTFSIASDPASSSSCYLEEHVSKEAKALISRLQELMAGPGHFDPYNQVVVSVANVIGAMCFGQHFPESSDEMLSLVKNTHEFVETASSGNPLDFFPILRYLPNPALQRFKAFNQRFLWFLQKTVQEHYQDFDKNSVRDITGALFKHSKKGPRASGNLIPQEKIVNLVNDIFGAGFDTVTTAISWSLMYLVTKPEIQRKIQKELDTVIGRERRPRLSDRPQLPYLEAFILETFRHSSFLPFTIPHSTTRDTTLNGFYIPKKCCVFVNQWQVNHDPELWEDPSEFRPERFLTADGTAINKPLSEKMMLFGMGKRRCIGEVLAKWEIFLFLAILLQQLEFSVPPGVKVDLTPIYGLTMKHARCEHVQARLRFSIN

[2] = molecular target: Voltage-gated inwardly rectifying potassium channel KCNH2 (Homo sapiens, UniProt Q12809); assay: Binding affinity to human ERG channel by patch clamp assay
[3] = molecular target: Sigma non-opioid intracellular receptor 1 (Homo sapiens, UniProt Q99720); assay: Displacement of [3H]-(+)-pentazocine from human sigma1 receptor transfected in HEK293 cells after 120 mins by liquid scintillation counting analysis; assay type: cell-based
Salmonella typhimurium = assay: Genotoxicity in Salmonella typhimurium by Ames test; assay type: toxicity, organism-based; settings: salmonella enterica subsp. enterica serovar typhimurium
Liver microsomes [4] = assay: Intrinsic clearance in human liver microsomes assessed per milligram of protein; assay type: ADME, Microsome
Liver microsomes [5] = assay: Intrinsic clearance in rat liver microsomes assessed per milligram of protein; assay type: ADME, Microsome
Mus musculus [6] = assay: Antinociceptive activity in CD1 mouse assessed as inhibition of formalin-induced pain at 80 mg/kg, ip administered 15 mins before formalin-challenge measured after 15 to 30 mins; assay type: functional; settings: route intraperitoneal
Outline: (§1)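 Male CD1 mice, 6–8 weeks old (n = 8–12 per group), were dosed ip at 10 mL/kg in 0.5% HPMC vehicle. 15 min later, 20 μL of 2.5% formalin (0.92% formaldehyde) was injected into the right hind paw, midplantar. Licking/biting time was scored 0–5 min (phase I) and 15–30 min (phase II).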

HepG2 [7] = assay: Cytotoxicity against human HepG2 cells up to 100 uM by neutral red uptake assay; assay type: cell-based
[8] = Dissociation constant, pKa of the compound; assay type: physicochemical
Outline: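 pKa measured experimentally by pH-metric titration on an automated GlpKa instrument.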

Cytochrome P450 2C9 = Cytochrome P450 2C9 (Homo sapiens, UniProt P11712); assay: Inhibition of human recombinant CYP2C9; assay type: ADME
Cytochrome P450 2D6 = Cytochrome P450 2D6 (Homo sapiens, UniProt P10635); assay: Inhibition of human recombinant CYP2D6; assay type: ADME
Cytochrome P450 3A4 = Cytochrome P450 3A4 (Homo sapiens, UniProt P08684); assay: Inhibition of human recombinant CYP3A4; assay type: ADME
Liver = assay: Intrinsic clearance in mouse liver microsomes assessed per milligram of protein; assay type: ADME, Microsome
Mus musculus [9] = assay: Antinociceptive activity in CD1 mouse assessed as inhibition of formalin-induced pain at 40 mg/kg, ip administered 15 mins before formalin-challenge measured after 15 to 30 mins; assay type: functional; settings: route intraperitoneal; outline: as §1
Cytochrome P450 2C19 = Cytochrome P450 2C19 (Homo sapiens, UniProt P33261); assay: Inhibition of human recombinant CYP2C19; assay type: ADME
HepG2 [10] = assay: Cytotoxicity against human HepG2 cells up to 100 uM by MTT assay; assay type: cell-based
Mus musculus [11] = assay: Antinociceptive activity in CD1 mouse assessed as inhibition of capsaicin-induced mechanical hypersensitivity at 80 mg/kg, po administered 30 mins before capsaicin-challenge measured after 15 mins; assay type: functional
[12] = molecular target: 5-hydroxytryptamine receptor 2B (Homo sapiens, UniProt P41595); assay: Binding affinity to human 5-HT2B receptor
[13] = Kinetic solubility of the compound; assay type: physicochemical; settings: read-out: Kinetic_solubility
Outline: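 Kinetic solubility: compound solution at 1% DMSO in phosphate buffer, pH 7.4, quantified by HPLC.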

Mus musculus [14] = assay: Antinociceptive activity in ip dosed CD1 mouse assessed as inhibition of formalin-induced pain administered 15 mins before formalin-challenge measured after 15 to 30 mins; assay type: functional, organism-based; outline: as §1

Sigma non-opioid intracellular receptor 1, sequence (Q99720 whole entry): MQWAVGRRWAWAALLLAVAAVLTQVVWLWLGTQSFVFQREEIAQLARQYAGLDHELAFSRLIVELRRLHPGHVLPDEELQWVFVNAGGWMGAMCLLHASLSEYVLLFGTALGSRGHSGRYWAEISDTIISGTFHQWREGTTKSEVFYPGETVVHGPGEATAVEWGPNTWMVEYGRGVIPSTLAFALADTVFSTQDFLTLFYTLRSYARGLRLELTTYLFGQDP
Cytochrome P450 2C19, sequence (P33261 whole entry): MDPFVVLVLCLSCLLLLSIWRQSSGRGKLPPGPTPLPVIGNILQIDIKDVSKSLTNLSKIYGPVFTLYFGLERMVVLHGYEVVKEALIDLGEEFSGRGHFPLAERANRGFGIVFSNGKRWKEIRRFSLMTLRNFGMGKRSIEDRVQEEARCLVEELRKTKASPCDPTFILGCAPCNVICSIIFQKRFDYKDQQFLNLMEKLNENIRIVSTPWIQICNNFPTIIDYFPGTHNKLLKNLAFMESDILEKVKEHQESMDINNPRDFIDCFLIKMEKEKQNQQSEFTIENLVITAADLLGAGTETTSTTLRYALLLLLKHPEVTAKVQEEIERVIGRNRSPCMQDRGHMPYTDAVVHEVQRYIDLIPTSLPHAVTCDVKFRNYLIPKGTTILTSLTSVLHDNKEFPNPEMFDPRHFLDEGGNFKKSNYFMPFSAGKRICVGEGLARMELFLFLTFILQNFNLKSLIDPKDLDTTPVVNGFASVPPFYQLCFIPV
Cytochrome P450 2C9, sequence (P11712 whole entry): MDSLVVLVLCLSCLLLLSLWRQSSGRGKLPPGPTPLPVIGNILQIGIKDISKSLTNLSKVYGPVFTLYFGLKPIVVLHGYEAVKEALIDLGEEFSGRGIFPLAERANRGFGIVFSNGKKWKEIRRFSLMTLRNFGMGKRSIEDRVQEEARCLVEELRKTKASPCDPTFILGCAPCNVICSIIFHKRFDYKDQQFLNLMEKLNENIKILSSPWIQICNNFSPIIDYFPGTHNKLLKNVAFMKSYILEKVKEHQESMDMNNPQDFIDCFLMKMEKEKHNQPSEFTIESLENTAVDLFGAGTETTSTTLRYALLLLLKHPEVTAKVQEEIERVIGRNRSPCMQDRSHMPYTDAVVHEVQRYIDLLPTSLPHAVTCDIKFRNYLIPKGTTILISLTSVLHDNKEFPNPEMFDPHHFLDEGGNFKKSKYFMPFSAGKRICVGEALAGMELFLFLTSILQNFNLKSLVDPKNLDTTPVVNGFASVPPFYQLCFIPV
Cytochrome P450 2D6, sequence (P10635 whole entry): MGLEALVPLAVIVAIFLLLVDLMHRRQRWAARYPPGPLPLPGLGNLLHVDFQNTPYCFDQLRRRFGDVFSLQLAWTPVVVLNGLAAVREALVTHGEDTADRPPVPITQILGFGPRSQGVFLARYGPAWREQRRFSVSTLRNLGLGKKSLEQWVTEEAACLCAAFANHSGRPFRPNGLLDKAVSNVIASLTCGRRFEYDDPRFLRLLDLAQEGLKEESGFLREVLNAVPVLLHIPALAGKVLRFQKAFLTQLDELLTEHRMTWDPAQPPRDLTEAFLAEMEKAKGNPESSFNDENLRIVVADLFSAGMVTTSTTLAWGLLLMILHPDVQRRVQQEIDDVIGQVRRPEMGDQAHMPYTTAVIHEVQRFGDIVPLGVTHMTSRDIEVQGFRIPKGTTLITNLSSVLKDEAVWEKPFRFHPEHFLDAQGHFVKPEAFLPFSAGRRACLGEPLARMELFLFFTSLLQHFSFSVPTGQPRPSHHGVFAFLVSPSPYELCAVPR
5-hydroxytryptamine receptor 2B, sequence (P41595 whole entry): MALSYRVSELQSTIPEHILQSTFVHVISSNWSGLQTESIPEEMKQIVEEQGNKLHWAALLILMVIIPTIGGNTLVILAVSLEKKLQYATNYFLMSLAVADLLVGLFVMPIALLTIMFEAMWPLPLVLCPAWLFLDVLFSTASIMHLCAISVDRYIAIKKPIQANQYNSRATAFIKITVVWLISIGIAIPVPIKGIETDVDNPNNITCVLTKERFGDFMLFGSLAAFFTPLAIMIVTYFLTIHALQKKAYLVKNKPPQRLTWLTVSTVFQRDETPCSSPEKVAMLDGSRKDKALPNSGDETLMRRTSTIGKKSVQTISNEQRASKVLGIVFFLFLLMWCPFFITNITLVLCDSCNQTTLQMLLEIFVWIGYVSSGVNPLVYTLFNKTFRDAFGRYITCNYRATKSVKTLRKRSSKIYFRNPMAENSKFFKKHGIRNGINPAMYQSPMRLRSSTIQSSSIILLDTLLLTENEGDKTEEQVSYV
Voltage-gated inwardly rectifying potassium channel KCNH2, sequence (Q12809 whole entry): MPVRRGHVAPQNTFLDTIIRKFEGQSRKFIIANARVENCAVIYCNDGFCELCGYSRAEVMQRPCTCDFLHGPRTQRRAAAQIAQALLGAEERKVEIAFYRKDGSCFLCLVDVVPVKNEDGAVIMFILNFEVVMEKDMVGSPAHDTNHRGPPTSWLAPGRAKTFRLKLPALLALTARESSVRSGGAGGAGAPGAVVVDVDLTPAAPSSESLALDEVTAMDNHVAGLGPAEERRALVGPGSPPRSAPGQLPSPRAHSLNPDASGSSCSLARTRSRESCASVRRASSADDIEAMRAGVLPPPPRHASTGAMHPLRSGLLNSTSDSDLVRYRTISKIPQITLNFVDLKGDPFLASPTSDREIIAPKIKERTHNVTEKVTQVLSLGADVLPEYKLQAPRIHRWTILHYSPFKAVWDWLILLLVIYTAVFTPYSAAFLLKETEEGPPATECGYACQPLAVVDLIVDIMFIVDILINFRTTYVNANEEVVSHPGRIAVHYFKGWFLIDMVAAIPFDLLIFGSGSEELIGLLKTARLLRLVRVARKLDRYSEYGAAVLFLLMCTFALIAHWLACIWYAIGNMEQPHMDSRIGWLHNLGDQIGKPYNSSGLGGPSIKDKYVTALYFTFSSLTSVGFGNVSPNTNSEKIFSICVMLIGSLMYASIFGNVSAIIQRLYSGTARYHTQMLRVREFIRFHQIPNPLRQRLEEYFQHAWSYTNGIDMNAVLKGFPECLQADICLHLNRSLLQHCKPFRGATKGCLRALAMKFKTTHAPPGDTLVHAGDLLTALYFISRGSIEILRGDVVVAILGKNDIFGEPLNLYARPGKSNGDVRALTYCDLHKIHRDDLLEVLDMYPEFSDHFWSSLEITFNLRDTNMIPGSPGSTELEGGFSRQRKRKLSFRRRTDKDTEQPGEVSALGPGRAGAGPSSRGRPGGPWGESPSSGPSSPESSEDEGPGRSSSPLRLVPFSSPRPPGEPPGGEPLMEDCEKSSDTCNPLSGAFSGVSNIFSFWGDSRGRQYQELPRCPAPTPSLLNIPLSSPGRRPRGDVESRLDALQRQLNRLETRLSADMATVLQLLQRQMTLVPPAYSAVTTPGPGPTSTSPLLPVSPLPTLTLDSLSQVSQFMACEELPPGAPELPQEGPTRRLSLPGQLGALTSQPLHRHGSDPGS
Cytochrome P450 3A4, sequence (P08684 whole entry): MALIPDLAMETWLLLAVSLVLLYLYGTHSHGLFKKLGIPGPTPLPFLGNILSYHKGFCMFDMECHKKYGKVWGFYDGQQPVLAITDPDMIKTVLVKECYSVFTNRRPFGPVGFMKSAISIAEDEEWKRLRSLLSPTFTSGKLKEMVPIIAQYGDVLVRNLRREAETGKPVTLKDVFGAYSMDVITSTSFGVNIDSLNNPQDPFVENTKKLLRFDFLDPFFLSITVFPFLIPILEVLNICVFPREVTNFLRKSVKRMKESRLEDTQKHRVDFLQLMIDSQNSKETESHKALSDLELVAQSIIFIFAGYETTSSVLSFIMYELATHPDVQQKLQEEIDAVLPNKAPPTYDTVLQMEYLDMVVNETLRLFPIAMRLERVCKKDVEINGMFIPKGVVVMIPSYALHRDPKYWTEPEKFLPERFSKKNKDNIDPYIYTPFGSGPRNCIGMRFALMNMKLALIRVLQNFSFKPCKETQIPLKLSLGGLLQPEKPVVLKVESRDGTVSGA

Row | Compound | Ki [1] [nM] | Ki [3] [nM] | other results
1 | Cc1cc(OCCN2CCOCC2)nn1-c1ccc2ccccc2c1 | 1000 |  | 
2 | CC(C)CCOc1ccc2c(c1)[C@H]1OCCC[C@H]1[C@@H](C1CCOCC1)N2 [listing 1 of 2 here] | 1000 | 30 | IC50 (Cytochrome P450 1A2): > 5000 nM; IC50 [2]: > 10000 nM; Activity (Salmonella typhimurium): Non-toxic; CLH (Liver microsomes [4]): 5 µL/min; CLH (Liver microsomes [5]): 21.7 µL/min; inhibition in vivo at 80 mg/kg (Mus musculus [6]): 81%; Activity (HepG2 [7]): Non-toxic; pKa [8]: 3.8; IC50 (Cytochrome P450 2C9): > 5000 nM; IC50 (Cytochrome P450 2D6): > 5000 nM; IC50 (Cytochrome P450 3A4): > 5000 nM; CLH (Liver): 15.1 µL/min; inhibition in vivo at 40 mg/kg (Mus musculus [9]): 40%; IC50 (Cytochrome P450 2C19): > 5000 nM; Activity (HepG2 [10]): Non-toxic; inhibition in vivo at 80 mg/kg (Mus musculus [11]): 63%; Ki [12]: 5300 nM
3 | CCCCCc1ccc2c(c1)[C@H]1OCCC[C@H]1[C@@H](C1CCCCC1)N2 | 1000 | 19 | solubility kinetic [13]: < 1 µM
4 | CCCCCc1ccc2c(c1)[C@@H]1OCCC[C@@H]1[C@H](C1CCCCC1)N2 | 1000 | > 1000 | 
5 | CC(C)CCOc1ccc2c(c1)[C@H]1OCCC[C@H]1[C@@H](C1CCCCC1)N2 | 1000 | 14 | solubility kinetic [13]: < 1 µM
6 | CC(C)CCOc1ccc2c(c1)[C@@H]1OCCC[C@@H]1[C@H](C1CCCCC1)N2 | 1000 | > 1000 | 
7 | CC(C)CCOc1ccc2c(c1)[C@@H]1OCCC[C@@H]1[C@H](C1CCOCC1)N2 | 1000 | > 1000 | 
8 | CC(C)CCOc1ccc2c(c1)[C@H]1OCCC[C@H]1[C@@H](C1CCOCC1)N2 [listing 2 of 2 here] |  |  | inhibition (Mus musculus [14]): Dose-dependent effect
9 | CCCCOc1ccc2c(c1)[C@H]1OCC[C@H]1[C@@H](C1CCCCC1)N2 (racemic) | 1000 | > 1000 | 
10 | CC(C)CCOc1ccc2c(c1)[C@H]1OCC[C@H]1[C@@H](C1CCCCC1)N2 (racemic) | 1000 | 108 | 
11 | CCCCCc1ccc2c(c1)[C@H]1OCCC[C@H]1[C@@H](C(CC)CC)N2 (racemic) | 1000 | 410 | 
12 | CCCCCc1ccc2c(c1)[C@H]1OCCC[C@H]1[C@@H](C1CCOCC1)N2 (racemic) | 1000 | 67 | 
13 | CCCCOc1ccc2c(c1)[C@H]1OCCC[C@H]1[C@@H](C1CC1)N2 (racemic) | 1000 | > 1000 | 
14 | CCCCOc1ccc2c(c1)[C@H]1OCCC[C@H]1[C@@H](c1ccccc1)N2 (racemic) | 1000 | > 1000 | 
15 | CC(C)CCOc1ccc2c(c1)[C@H]1OCCC[C@H]1[C@@H](C1CCCC1)N2 (racemic) | 1000 | 124 | 
16 | CC(C)CCOc1ccc2c(c1)[C@H]1OCCC[C@H]1[C@@H](C1CCOCC1)N2 (racemic) |  | 84 | 
17 | CC(C)CCOc1ccc2c(c1)[C@H]1OCCC[C@H]1[C@@H](C1CCNCC1)N2 (racemic) | 1000 | 536 | 
18 | CCN1CCC([C@H]2Nc3ccc(OCCC(C)C)cc3[C@H]3OCCC[C@H]32)CC1 (racemic) | 1000 | 317 | 
19 | CC(C)CCOc1ccc2c(c1)[C@H]1OCCC[C@H]1[C@@H](C1CCN(Cc3ccccc3)CC1)N2 (racemic) | 1000 | 15 | solubility kinetic [13]: < 1 µM
20 | CCCCCc1ccc2c(c1)[C@H]1OCCC[C@H]1[C@@H](C1CCCCC1)N2 (racemic) |  | 43 | 

Row | Compound | Ki [1] [nM] | Ki [3] [nM] | other results
21 | CC(C)CCOc1ccc2c(c1)[C@H]1OCCC[C@H]1[C@@H](C1CCCCC1)N2 (racemic) |  | 52 | 
22 | Clc1cccc(Oc2ccc3c(c2)[C@H]2OCCC[C@H]2[C@@H](C2CCCCC2)N3)c1 (racemic) | 1000 | 377 | 
23 | Clc1cccc(Oc2ccc3c(c2)[C@H]2OCCC[C@H]2[C@H](C2CCCCC2)N3)c1 (racemic) | 1000 | > 1000 | 
24 | Clc1ccccc1Oc1ccc2c(c1)[C@H]1OCCC[C@H]1[C@@H](C1CCCCC1)N2 (racemic) | 1000 | > 1000 | 
25 | Clc1ccc(Oc2ccc3c(c2)[C@H]2OCCC[C@H]2[C@@H](C2CCCCC2)N3)cc1Cl (racemic) | 1000 | 79 | 
26 | c1ccc(Oc2ccc3c(c2)[C@H]2OCCC[C@H]2[C@@H](C2CCCCC2)N3)cc1 (racemic) | 1000 | > 1000 | 
27 | c1ccc2c(c1)N[C@H](C1CCCCC1)[C@@H]1CCCO[C@H]21 (racemic) | 1000 | > 1000 | 
28 | CCCCc1ccc2c(c1)[C@H]1OCCC[C@H]1[C@@H](C1CCCCC1)N2 (racemic) | 1000 | > 1000 | 
29 | CCCCOc1ccc2c(c1)[C@H]1OCCC[C@H]1[C@@H](C1CCCCC1)N2 (racemic) | 1000 | 178 | 
30 | Fc1ccc(COc2ccc3c(c2)[C@H]2OCCC[C@H]2[C@@H](C2CCCCC2)N3)cc1 (racemic) | 1000 | > 1000 | 
31 | c1cc2c(cc1C1CCCCC1)[C@H]1OCCC[C@H]1[C@@H](C1CCCCC1)N2 (racemic) | 1000 | > 1000 | 
32 | c1ccc(-c2ccc3c(c2)[C@H]2OCCC[C@H]2[C@@H](C2CCCCC2)N3)cc1 (racemic) | 1000 | > 1000 | 
33 | CCCNS(=O)(=O)c1ccc2c(c1)[C@H]1OCCC[C@H]1[C@@H](C1CCCCC1)N2 (racemic) | 1000 | > 1000 | 
34 | O=C(Nc1ccc2c(c1)[C@H]1OCCC[C@H]1[C@@H](C1CCCCC1)N2)c1ccccc1 (racemic) | 1000 | > 1000 | 
35 | Clc1ccc(Oc2ccc3c(c2)[C@H]2OCC[C@H]2[C@@H](C2CCCCC2)N3)cc1 (racemic) | 1000 | 302 | 
36 | CCCCCc1ccc2c(c1)[C@H]1OCC[C@H]1[C@@H](C1CCCCC1)N2 (racemic) | 1000 | 245 | 
37 | Clc1ccc(Oc2ccc3c(c2)[C@H]2OCCC[C@H]2[C@@H](C2CCCCC2)N3)cc1 (racemic) | > 1000 | 194 | solubility kinetic [13]: < 0.4 µM
38 | Clc1ccc(Oc2ccc3c(c2)[C@H]2OCCC[C@H]2[C@H](C2CCCCC2)N3)cc1 (racemic) | 1000 | > 1000 | 
39 | O=C(CCCN1CCC(O)(c2ccc(Cl)cc2)CC1)c1ccc(F)cc1 [HALOPERIDOL] | 1000 |  | 
